{"source": "ChEMBL document CHEMBL4038317", "about": "“Discovery of a Benzamide Derivative That Protects Pancreatic β-Cells against Endoplasmic Reticulum Stress” (J Med Chem, 2017)", "key": {"INS1 [1]": {"test_system": "INS1", "assay": "Effect on CHOP mRNA level in rat INS-1 cells up to 10 uM after 8 hrs by qRT-PCR analysis", "type": "ADME, cell-based", "settings": "ins1, 8 h", "outline": "(§1)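 INS-1 cells, 4×10^5 per well, were exposed to tunicamycin 0.1 μg/mL with compound or DMSO for 8 h. qRT-PCR for ATF4, CHOP, Bip, GRP94, or spliced XBP1 using splicing-specific primers. Values were normalized to cyclophilin A by ΔΔCt and given as fold over untreated control. Triplicate wells, 3 independent experiments.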"}, "INS1 [2]": {"test_system": "INS1", "assay": "Effect on ATF4 mRNA level in rat INS-1 cells up to 10 uM after 8 hrs by qRT-PCR analysis", "type": "ADME, cell-based", "settings": "ins1, 8 h", "outline": "as §1"}, "INS1 [3]": {"test_system": "INS1", "assay": "Cytoprotective activity in rat INS-1 cells assessed as protection against tunicamycin-induced ER stress-mediated reduction reduction in cell viability up to 10 uM after 3 days by MTT assay", "type": "functional, cell-based", "outline": "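INS-1 cells, 3×10^3 per well, were exposed to tunicamycin 0.1 μg/mL with compound for 72 h. MTT was added for 3 h at 37 °C, then crystal-dissolving solution for 4 h, and absorbance read at 570 nm. Triplicate wells, three independent experiments.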"}, "Beta-TC6": {"test_system": "Beta-TC6", "assay": "Cytoprotective activity in mouse BetaTC6 cells assessed as protection against tunicamycin-induced ER stress-mediated reduction in cell viability after 3 days by CellTiter-Glo assay", "type": "functional, cell-based", "outline": "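βTC6 cells, 3×10^3 per well, were exposed to tunicamycin 0.3 μg/mL with compound or DMSO for 72 h. Intracellular ATP was read by luminescence and expressed as fold of no-tunicamycin cells. Triplicate wells, three independent experiments.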"}, "INS1 [4]": {"test_system": "INS1", "assay": "Cytotoxicity against rat INS-1 cells assessed as reduction in cell viability up to 10 uM after 3 days by CellTiter-Glo assay", "type": "cell-based", "settings": "ins1, 72 h", "outline": "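INS-1 cells, 3×10^3 per well, were given compound or DMSO alone (no tunicamycin) for 72 h. Intracellular ATP was read by luminescence and expressed as fold of untreated cells. Triplicate wells, three independent experiments.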"}, "INS1 [5]": {"test_system": "INS1", "assay": "Cytoprotective activity against tunicamycin ER stress-induced apoptosis in rat INS-1 cells assessed as inhibition of tunicamycin-induced cleaved caspase3 expression up to 1 uM after 24 hrs by Western blot analysis", "type": "functional, cell-based", "outline": "(§2)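 INS-1 cells, 8×10^5 per 60-mm dish, were exposed to tunicamycin 0.1 μg/mL plus compound or DMSO for 24 h. 20 μg lysate protein was run on 7% SDS-PAGE and immunoblotted for cleaved caspase-3 and PARP (1:1000), with α-tubulin as loading control; 3 independent experiments.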"}, "INS1 [6]": {"test_system": "INS1", "assay": "Cytoprotective activity against tunicamycin ER stress-induced apoptosis in rat INS-1 cells assessed as inhibition of tunicamycin-induced cleaved PARP expression up to 1 uM after 24 hrs by Western blot analysis", "type": "functional, cell-based", "outline": "as §2"}, "Rattus norvegicus": {"species_on_record": "Rattus norvegicus", "assay": "Inhibition of tunicamycin ER stress-induced IRE1alpha activation in rat INS-1 cells assessed as suppression of tunicamycin-induced increase in XBP1 mRNA levels up to 10 uM after 8 hrs by qRT-PCR analysis", "type": "cell-based", "outline": "as §1"}, "[7]": {"target": "T1, Cyclic AMP-dependent transcription factor ATF-6 alpha (Rattus norvegicus) (UniProt G3V909)", "T1 sequence (whole entry)": "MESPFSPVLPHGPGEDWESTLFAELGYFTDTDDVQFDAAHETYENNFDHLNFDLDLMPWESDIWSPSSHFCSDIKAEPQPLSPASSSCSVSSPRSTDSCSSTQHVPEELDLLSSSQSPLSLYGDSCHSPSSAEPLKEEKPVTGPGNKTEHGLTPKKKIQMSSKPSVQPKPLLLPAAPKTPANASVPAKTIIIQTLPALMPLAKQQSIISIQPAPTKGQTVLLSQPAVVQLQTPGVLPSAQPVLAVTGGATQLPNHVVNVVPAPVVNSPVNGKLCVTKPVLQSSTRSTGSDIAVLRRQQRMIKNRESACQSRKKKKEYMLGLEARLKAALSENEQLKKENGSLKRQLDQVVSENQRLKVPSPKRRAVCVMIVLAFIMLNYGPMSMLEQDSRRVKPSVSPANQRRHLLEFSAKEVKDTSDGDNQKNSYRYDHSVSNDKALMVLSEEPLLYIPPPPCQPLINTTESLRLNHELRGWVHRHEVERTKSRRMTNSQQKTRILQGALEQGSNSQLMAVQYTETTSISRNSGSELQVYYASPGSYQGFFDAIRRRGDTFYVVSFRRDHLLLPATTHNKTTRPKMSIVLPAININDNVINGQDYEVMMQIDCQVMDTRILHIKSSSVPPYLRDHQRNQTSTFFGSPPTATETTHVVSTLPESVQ", "assay": "Inhibition of tunicamycin ER stress-induced ATF6 activation in rat INS-1 cells assessed as suppression of increase in […] mRNA levels up to 10 uM after 8 hrs by qRT-PCR analysis", "type": "cell-based", "outline": "as §1"}, "Mus musculus": {"test_system": "Mus musculus", "assay": "Antidiabetic activity in STZ-induced diabetic overnight fasted C57BL/6 mouse model assessed as blood glucose level at 5 mg/kg, ip administrated qd with streptozotocin for 5 days followed by compound administration alone for 2 more weeks measured at 15 mins post last dose relative to control", "type": "functional, organism-based", "outline": "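Same STZ/compound i.p. regimen in male C57BL/6 mice, vehicle group as control. Intraperitoneal glucose tolerance test in overnight-fasted mice: glucose 2 g/kg i.p., blood glucose read at set times after the glucose load.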"}}, "note": "Active and inactive are the calls of the source. The calls are words filed in the database; no cut-off is given here."}
{"smiles": "O=C(NCc1ccc(C(F)(F)F)cc1)c1cccc(CN2CCCCC2)c1", "values": [{"measurement": "Activity", "setting": "INS1 [1]", "result": "Non-Toxic"}, {"measurement": "Activity", "setting": "INS1 [2]", "result": "Non-Toxic"}, {"measurement": "Activity", "setting": "INS1 [3]", "result": "Active"}, {"measurement": "Activity", "setting": "Beta-TC6", "result": "Dose-dependent effect"}, {"measurement": "Activity", "setting": "INS1 [4]", "result": "Non-Toxic"}, {"measurement": "inhibition", "setting": "INS1 [5]", "result": "Active"}, {"measurement": "inhibition", "setting": "INS1 [6]", "result": "Active"}, {"measurement": "inhibition", "setting": "Rattus norvegicus", "result": "Active"}, {"measurement": "inhibition", "setting": "[7]", "result": "Active"}, {"measurement": "Activity", "setting": "Mus musculus", "result": "Active"}]}
